These results are taken from PubChem BioAssay.

Test [1] in a line: inhibitors of TNFa-induced NFkB p65 translocation, primary screen, imaging, HUVEC, MLSMR starter and 10KST1 sets (AID 438).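 Further: compound added about 3h40 before a 20 min TNFalpha stimulation.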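 On inhibition: signal is the nuclear over cytoplasmic p65 intensity ratio per well.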 The conditions noted are these: HUVEC TNFa-induced p65 nuclear translocation; cell count: measured here: nuclei count (cytotoxicity indicator), at 2.08 µM; inhibition: at 2 µM, stronger effect = higher value, 0% TNFa-plus-vehicle, 100% no-TNFa wells.
Test [2] can be described thus: inhibitors of mutant huntingtin aggregation, primary screen, imaging, exon1htt(103Q)mCFP cells, high-content imaging (AID 483;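 active means visual image review flags a hit and inhibition of aggregation exceeds 20%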;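 further: compound exposure lasted 3 days before fixation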;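 on nuclei count: percent of the per-plate median nuclei count of sample wells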). The note with it: exon1htt(103Q)mCFP cell line, aggregate imaging, at 2 µM; inhibition of aggregation: stronger effect = higher value; nuclei count: measured here: cell count, toxicity.
A short description of test [3]: inhibitors of E-selectin induction by TNFa, primary screen, imaging, HUVEC, immunofluorescence, MLSMR starter and 10KST1 sets (AID 487;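 active means visually confirmed hit in the image check and inhibition above 20%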;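 on inhibition: signal is fraction of cell area covered by stained E-selectin grains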;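 on nuclei count: 100% = median nuclei count of all wells on the same plate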). The note with it: HUVEC TNFalpha-induced E-selectin immunofluorescence imaging, at 2 µM; inhibition: stronger effect = higher value; nuclei count: measured here: cell number, toxicity.
The target of test [4] is Voltage-gated potassium channel subunit beta-2 (Rattus norvegicus) (UniProt P62483). Put plainly: KvBeta enzyme negative modulators, primary screen, biochemical, NADPH fluorescence (AID 622;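 active means fluorescence slope higher than the sample average by over 3 SD, cut at about -0.22 in these data, passing the limit was not always enough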;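 further: slope of raw intensity against log time taken from 70 to 1610 s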). The conditions noted are these: recombinant KvBeta, 4-cyanobenzaldehyde reduction, at 10 µM, stronger effect = higher value.
Test [5] has the same target. Put plainly: KvBeta positive modulators, primary screen, biochemical, NADPH fluorescence (AID 623;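 active means NADPH fluorescence slope more negative than the mean of all samples by about 3 SD, 99.7% confidence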;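 further: fluorescence intensity change per second fitted from 20 to 320 s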). The note with it: Recombinant KvBeta, NADPH fluorescence decrease slope, 10 min; at 10 µM; stronger effect = lower value.
The target of test [6] is Alpha-2C adrenergic receptor (Homo sapiens) (UniProt P18825). In words: modulators of alpha2C/GIRK thallium flux, primary screen, cell-based, HEK293 alpha2C/GIRK1/2 (AID 624;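 active means fluorescence slope after compound addition differing from the mean of all screened samples at 99.7% confidence, in either direction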;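 further: slope of fluorescence ratio to pre-addition baseline per second over 15 to 24 s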). The note with it: thallium flux BTC fluorescence, at 10 µM, actives lie on both sides.
The nature of test [7]: inhibitors of larval lipid processing in zebrafish, primary screen, whole organism, PED6 fluorescence, gall bladder and intestine (AID 686;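 active means a full or partial loss of lipid-probe fluorescence in the fish gall bladder, intestine or both, judged by eye; inactive means no fluorescence loss, or compound toxic to the fish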;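 further: larvae 5 to 7 days old with five fish per well; signal comes from phospholipase A2 cleavage of quenched PED6 carried via bile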). The note with it: Zebrafish larvae PED6 lipid processing, fluorescence scoring; screened at 20 µM (by protocol). In a few lines: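 System: live zebrafish larvae aged 5-7 days, whole organism; measure: graded gall bladder and intestinal fluorescence inhibition per well; incubation: overnight exposure; reagent: ingested quenched lipid PED6 at 100 nM; signal: By-eye fluorescence microscopy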

The nature of test [8]: inhibitors of Sendai virus-induced IRF3 signaling, primary screen, TLR/RLR signaling modifier project, cell-based, Sendai virus stimulus, luciferase, 10K MLSCN set (AID 602276;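 active means inhibition at or above 50% at 10 µM; inactive means inhibition below 50%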;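 further: firefly luciferase from ISG56 promoter only with Renilla not read in this screen; 0% = Sendai virus plus DMSO and 100% = medium plus DMSO without virus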). The conditions noted are these: HEK293 RL24 IRF3 luciferase reporter, at 10 µM, stronger effect = higher value. On the technique in general: A reporter such as luciferase makes a cellular process visible.
A short description of test [9]: inhibitors of poly I:C-induced TLR3 signaling, primary screen, cell-based, poly I:C stimulus, luciferase, 10K MLSCN set (AID 602277;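 active means inhibition of the reporter signal at or above 50%; inactive means inhibition below 50%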). The conditions noted are these: HEK293-TLR3 RL24 IRF3 luciferase reporter, at 10 µM, stronger effect = higher value.

SMILES strings stand for the structures. The source made the active and inactive calls.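 How the source made its calls, unless noted: active means inhibition above 20% together with a positive visual image hit; inconclusive means visual image hit but inhibition not above 20%; inactive means no visual image hit.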

Chain of Voltage-gated potassium channel subunit beta-2 (Rattus norvegicus) (P62483 whole entry, looked up): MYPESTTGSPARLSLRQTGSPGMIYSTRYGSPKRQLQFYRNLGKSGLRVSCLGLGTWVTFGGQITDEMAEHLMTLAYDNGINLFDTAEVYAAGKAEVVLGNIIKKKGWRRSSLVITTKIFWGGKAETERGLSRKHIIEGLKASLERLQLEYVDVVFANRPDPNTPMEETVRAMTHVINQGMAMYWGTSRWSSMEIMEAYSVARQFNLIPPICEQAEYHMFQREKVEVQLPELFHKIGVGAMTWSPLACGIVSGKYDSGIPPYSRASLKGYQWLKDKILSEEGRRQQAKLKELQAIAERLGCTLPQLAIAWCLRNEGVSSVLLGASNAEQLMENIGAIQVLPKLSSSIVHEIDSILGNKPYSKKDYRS
Chain of Alpha-2C adrenergic receptor (Homo sapiens) (P18825 whole entry, looked up): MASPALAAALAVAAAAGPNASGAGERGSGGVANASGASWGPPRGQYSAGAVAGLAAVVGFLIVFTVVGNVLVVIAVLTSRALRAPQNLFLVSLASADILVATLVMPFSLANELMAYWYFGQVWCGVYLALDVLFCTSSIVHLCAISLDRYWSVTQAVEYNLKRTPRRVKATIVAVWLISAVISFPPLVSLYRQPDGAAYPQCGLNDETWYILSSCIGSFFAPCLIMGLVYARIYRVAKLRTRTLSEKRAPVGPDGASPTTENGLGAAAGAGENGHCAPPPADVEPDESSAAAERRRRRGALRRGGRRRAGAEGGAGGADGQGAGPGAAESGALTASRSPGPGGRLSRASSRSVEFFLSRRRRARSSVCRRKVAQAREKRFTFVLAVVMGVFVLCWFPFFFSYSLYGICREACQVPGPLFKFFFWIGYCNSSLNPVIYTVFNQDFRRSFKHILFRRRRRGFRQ

`COC(=O)CCn1nnc(-c2ccc(C)cc2)n1`: the cell count in [1] was found to be 390. Further, the inhibition in [1] was 7.6% (inactive); in test [3] it was -24.9% (inactive); in test [8], 21.3% (inactive); in test [9], 24.4% (inactive). The inhibition of aggregation in test [2] is -4.9% (inactive). The nuclei count in test [2] is 110%; in test [3], 108%. Also, the fluorescence slope in test [4] was -0.341 (inactive). Also, in [5], the NADPH fluorescence slope was -4.2e-06 (inactive). Also, the slope in test [6] is 0.00816 (inactive). Moreover, in [7], the result was inactive.

For the compound `Cc1ccc(Cn2c(SCC(N)=O)nc3c2c(=O)n(C)c(=O)n3C)cc1`, in test [1], the cell count was determined as 582. The inhibition in test [1] is -6.2% (inactive); in test [3], 29.5% (inactive); in test [8], 0.352% (inactive); in test [9] it was 2.84% (inactive). In test [2], the inhibition of aggregation was 19.4% (inactive). In addition, the nuclei count in test [2] stood at 88%; in test [3], 72.3%. The fluorescence slope in [4] was -0.333 (inactive). In test [5], the NADPH fluorescence slope is 1e-05 (inactive). Besides, in [6], the slope was 0.00505 (inactive). In addition, the outcome in test [7] was inactive.

Take `Cn1c(=O)cc(SCC(=O)NCc2cccnc2)c2ccccc21`: the cell count in [1] stood at 634. The inhibition in [1] is 2.8% (inactive); in test [3], -48.7% (inactive); in test [8] it was 9.23% (inactive); in [9], 9.63% (inactive). In addition, the inhibition of aggregation in [2] was 3.4% (inactive). In addition, the nuclei count is 104% in test [2] and 110% in [3]. The fluorescence slope in [4] was -0.31 (inactive). In test [5], the NADPH fluorescence slope was -3.9e-05 (inactive). Further, the slope in test [6] was 0.00505 (inactive). For the same compound, the result in test [7] was inactive.

For `COC(=O)c1[nH]c2ccc(C)cc2c1NC(=O)CN1CCC(C)CC1`, in test [1], the cell count was found to be 340. The inhibition in test [1] was -0.4% (inactive); in test [3], -18.4% (inactive); in test [8], 4.88% (inactive); in test [9] it was 2.95% (inactive). Besides, in test [2], the inhibition of aggregation was 15.7% (inactive). The nuclei count in test [2] was determined as 103%; in test [3], 120%. Also, the fluorescence slope in test [4] is -0.337 (inactive). Also, the NADPH fluorescence slope in test [5] is -5.5e-05 (inactive). For the same compound, in test [6], the slope is 0.00492 (inactive). Also, the compound was classed as inactive in [7].

In the case of `Cc1ccc(S(=O)(=O)C(C#N)c2nc3ccccc3nc2OC(C)C)cc1` (stereo unspecified), the cell count in test [1] turned out to be 493. The inhibition in test [1] is 0% (inactive); in [3], -79.1% (inactive); in test [8], 9.93% (inactive); in [9] it was 10.6% (inactive). In test [2], the inhibition of aggregation is -10.6% (inactive). In addition, the nuclei count in test [2] stood at 103%; in test [3], 114%. The fluorescence slope in test [4] was -0.38 (inactive). Besides, the NADPH fluorescence slope in test [5] is -8.6e-05 (inactive). In addition, in test [6], the slope was 0.00476 (inactive). Besides, in [7], the result was inactive.

Take `O=C(CN(CC1CCCO1)S(=O)(=O)c1ccc(S(=O)(=O)NC2CC2)cc1)Nc1ccccc1` (stereo unspecified): in test [1], the cell count was 502. In addition, the inhibition is -15.8% (inactive) in test [1], 12.1% (inactive) in test [3], 7.42% (inactive) in test [8] and 7.34% (inactive) in [9]. In addition, in [2], the inhibition of aggregation is 17.8% (inactive). The nuclei count in [2] was 83.4%; in test [3], 96.1%. Also, in [4], the fluorescence slope was -0.384 (inactive). The NADPH fluorescence slope in test [5] is -4.7e-05 (inactive). The slope in test [6] is 0.00436 (inactive). Moreover, the compound was classed as inactive in test [7].

Turning to `CCCNC(=O)c1cc(S(=O)(=O)N2CCc3ccccc32)ccc1F`, the cell count in test [1] came to 503. In addition, the inhibition was -17.2% (inactive) in test [1], -32.7% (inactive) in [3], 8.07% (inactive) in test [8] and 0.176% (inactive) in test [9]. Further, in test [2], the inhibition of aggregation is 14.3% (inactive). Besides, the results for the nuclei count in test [2] and in test [3] were 74.6% and 104%, respectively. Further, the fluorescence slope in [4] is -0.412 (inactive). In test [5], the NADPH fluorescence slope was -7.4e-05 (inactive). The slope in test [6] was 0.00573 (inactive). The result in test [7] was inactive.

As to `COc1cccc(CN2C(=O)C3(C(C#N)=C(N)OC4=C3C(=O)CCC4)c3ccccc32)c1` (stereo unspecified), the cell count in test [1] stood at 352. Also, the inhibition in test [1] is -0.9% (inactive); in test [3], -15.9% (inactive); in test [8], 12.7% (inactive); in test [9] it was 14.6% (inactive). Further, in [2], the inhibition of aggregation is -11.5% (inactive). For the same compound, the nuclei count in test [2] was found to be 94.1%; in [3], 77.7%. Besides, the fluorescence slope in [4] is -0.414 (inactive). The NADPH fluorescence slope in test [5] was -5.5e-05 (inactive). For the same compound, in test [6], the slope is 0.00531 (inactive). The outcome in [7] was inactive.

Turning to `Cc1nonc1NC(=O)c1ccccc1Br`, in [1], the cell count stood at 620. Besides, the inhibition in test [1] was 9.6% (inactive); in [3], 52.4% (inactive); in [8] it was 12% (inactive); in test [9], 22.4% (inactive). Besides, the inhibition of aggregation in test [2] is 28.1% (inactive). Besides, the nuclei count in test [2] was determined as 96.4%; in test [3] it was 60%. In [4], the fluorescence slope was -0.346 (inactive). Further, the NADPH fluorescence slope in test [5] is -5.8e-05 (inactive). Besides, the slope in test [6] was 0.00524 (inactive). Besides, the outcome in test [7] was inactive.

In the case of `O=C(c1ccc2snnc2c1)N1CCOCC1`, the cell count in test [1] stood at 370. Moreover, the inhibition in [1] was 6.3% (inactive); in [3] it was -50.1% (inactive); in [8], 10.1% (inactive); in [9] it was 13.9% (inactive). For the same compound, in [2], the inhibition of aggregation is -11.2% (inactive). For the same compound, the figures for the nuclei count in [2] and in test [3] were 107% and 117%, respectively. Further, the fluorescence slope in test [4] was -0.371 (inactive). The NADPH fluorescence slope in [5] is -4.9e-05 (inactive). The slope in test [6] was 0.00486 (inactive). For the same compound, in [7], the result was inactive.

For the compound `NC(=O)c1ccsc1NC(=O)COC(=O)Cc1ccsc1`, the cell count in test [1] was 246. The inhibition in [1] was -18.9% (inactive); in test [3] it was 26.2% (inactive); in test [8], 9.36% (inactive); in test [9], 10.7% (inactive). The inhibition of aggregation in test [2] was 17.1% (inactive). Also, the figures for the nuclei count in test [2] and in test [3] were 81% and 75.6%, respectively. Also, the fluorescence slope in [4] was -0.453 (inactive). The NADPH fluorescence slope in [5] was -4.6e-05 (inactive). Moreover, the slope in [6] was 0.00509 (inactive). In addition, the call in [7] was inactive.

On to `O=S1(=O)CCN2C(=N1)SC1=C2CCN(Cc2ccccc2)C1`, for which, in [1], the cell count amounted to 514. The inhibition in [1] is -3% (inactive); in [3], -42.3% (inactive); in [8], 17% (inactive); in [9] it was 13.7% (inactive). Further, the inhibition of aggregation in [2] is -3.2% (inactive). Further, the nuclei count in test [2] came out at 91.4%; in test [3] it was 144%. In addition, the fluorescence slope in test [4] is -0.434 (inactive). The NADPH fluorescence slope in test [5] is -1e-05 (inactive). In addition, the slope in test [6] was 0.00453 (inactive). For the same compound, the outcome in test [7] was inactive.

On to `Nn1c(SCC(=O)Nc2ccccc2)nnc1-c1cccnc1`, for which the cell count in test [1] is 502. For the same compound, the inhibition in test [1] is -4.8% (inactive); in [3], 7% (inactive); in [8], -6.03% (inactive); in test [9], -3.73% (inactive). Also, the inhibition of aggregation in test [2] is 11% (inactive). For the same compound, the results for the nuclei count in test [2] and in [3] were 126% and 118%, respectively. Besides, in test [4], the fluorescence slope was -0.363 (inactive). For the same compound, the NADPH fluorescence slope in test [5] was -3.7e-05 (inactive). Moreover, the slope in [6] was 0.00741 (inactive). The call in test [7] was inactive.

What is called inhibition is the relative decrease from the control value, in per cent.
